Consider 167 variants from the RNAGym collection of RNA variant scans (doi:10.1126/science.aae0568).

This sample holds only a part of the variants without activity.

The chains are these.
B1: tRNA (parent)
chain: GUUCCGUUGGCGUAAUGGUAACGCGUCUCCCUCCUAAGGAGAAGACUGCGGGUUCGAGUCCCGUACGGAACG

The variants in this series derive from B1. The series is described as follows: yeast fitness relative to wild type (ratio to wild type); higher = fitter; tRNA-Arg(CCU), competitive growth, 37 C, YPD. The method in brief: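 Amplicons of the tRNA-Arg(CCU) gene were sequenced, 100-nucleotide paired-end, from the start population and from each end population of a pooled yeast competition. The competition, in six parallel replicates, lasted 24 hours in YPD at 37°C. Fitness relative to wild type was calculated from changes in genotype frequencies. Genotypes had to have ≥ 100 starting reads, and estimates < 0.5 were set to 0.5.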
Take U13A G41A G48A U53C: the yeast fitness is at most 0.5.
As for C34G A45C G51A A65U, the figure is 0.617; as for C4A C5U A20G U28A A37U C61U A69U, at most 0.5; as for A36G A40C A42G, 0.768.
With G6C G17A A36U G58C the figure was at most 0.5; with A14U A21C A36C C49A A65G C66G, 0.567; with U2A C4U G44C C61A, at most 0.5.
As for C5U G17A C46U G58A G63A U64A, the figure is at most 0.5; as for C4A G17C A20G C31G A37C, at most 0.5; as for G25C C30G C33U A45G U47G G50C G63A, at most 0.5.
Turning to U2A A70C, the yeast fitness worked out at 1.
With U26A C30U U54A the figure was at most 0.5.
With C24G C55U U64A the figure was 0.674; with C5A C30G C31G A65C, at most 0.5.
As for G12C G50A U54A, the figure is at most 0.5.
As for C33G G68C, the yeast fitness is 0.558.
As for G10C G12C C55A, the figure is at most 0.5; as for C4A C31U, 0.864; as for U7A U19A U32C, 0.829.
As for U2C C5G G9A A15U, the figure is 0.539; as for C4A U53A G67U, at most 0.5.
With C4G C31A A42C C46G the figure was 0.561; with A42U G56A, 1.02; with C27U C29U C60U A69G, 0.565.
For A42G A43G, the yeast fitness was found to be 0.766.
As for A14U G63C, the figure is at most 0.5.
Regarding U19G G44A, the yeast fitness is 0.953.
With A14C G41A A43C the figure was at most 0.5; with U19C A21C G51A G58A, at most 0.5.
On to U16A C33G G58A G68C, for which the yeast fitness was at most 0.5.
As for U3A G10A C30U C60G, the figure is at most 0.5.
As for C31U U32G, the figure is 0.662; as for U2G G18A A21G G25A G51C, at most 0.5.
As for U19C C27U C29G C34A A42C A65G, the yeast fitness amounted to 0.541.
As for G10C C30G, the figure is 0.507; as for G9A G12U A14U, at most 0.5.
As for C33G U47C C62A, the figure is 0.601.
With C30U C46A G63A the figure was 0.825; with U7G G39A C66U, at most 0.5.
With C5A C30U U35A A42G C61U G63A, the yeast fitness was 0.538.
For the variant C11G A65C, the yeast fitness was 0.594.
With A15G G39A A69U, the yeast fitness was 0.774.
As for A20G A43U C61G, the figure is at most 0.5; as for U3A C31U A45U G68C, at most 0.5.
As for A20G A21C C49U, the figure is 0.548; as for G48A C60G A70C, at most 0.5.
As for G6A G44A A45G G51C C66U A69C, the figure is at most 0.5; as for A20C G39C C61U, at most 0.5.
Take U2G A42U U64G: the yeast fitness was at most 0.5.
Consider A20C A40C, for which the yeast fitness came to 0.788.
As to U3A A21U, the yeast fitness was 0.71.
As for A15C G58C, the yeast fitness is 0.575.
As for G9A U13A U32A, the figure is 0.839.
As for G6C A45C G50A, the figure is 0.629; as for G38C C66U, 0.664; as for A42G G68A, 0.728.
With U28G A36G A45G the figure was 0.718; with C4G A20U C31G, 0.555; with C27G A69G, 0.652.
As to G25C C30G C60U, the yeast fitness was at most 0.5.
As for G25C U26C, the figure is 0.904.
Turning to G6A G23U C24G U35A G48C, the yeast fitness is at most 0.5.
In the case of U16C C22G U54C, the yeast fitness came out at 0.661.
With G9A A36G C66U the figure was 0.77; with C24U U26C C49U, 0.692; with G9A C55G, 0.549.
On to A14C U26G C29A A42C, for which the yeast fitness is at most 0.5.
In the case of C34U C55U C60A, the yeast fitness is at most 0.5.
With U16G C55G the figure was 0.544.
With U2A G67A the figure was 0.844.
As for U2G A21C C46G C49G, the figure is at most 0.5; as for A20G U64G A70C, 0.619; as for C11A G56C, at most 0.5.
For A15U U16G G39A C60G A70G, the yeast fitness was at most 0.5.
As to A14C C34U, the yeast fitness was at most 0.5.
In the case of G6C C55U A70G, the yeast fitness was determined as 0.7.
As for A21U C27G A40G, the yeast fitness is at most 0.5.
As to G51C C62U A70U, the yeast fitness is at most 0.5.
As to U7C A15C A40G U53G, the yeast fitness is at most 0.5.
For C11U A21C C27G G39C, the yeast fitness stood at 0.544.
As for A14G A70G, the figure is 0.861.
As for C55U C61A A65U, the figure is 0.581; as for A20U U64A, 0.821; as for A14C A36U, 0.591.
As for C33A U64A A70C, the figure is at most 0.5.
In the case of C11U U16C U19A C29U, the yeast fitness was at most 0.5.
For the variant A14G A40G, the yeast fitness was found to be 0.856.
For the variant G25A C46U, the yeast fitness was found to be 0.938.
For C34A G44C A57U C62U, the yeast fitness is at most 0.5.
With U3C G6A A14G G18C C30U C31U G48A C55G, the yeast fitness is at most 0.5.
With G23C U54A the figure was at most 0.5.
Turning to G25A C27G C46G C61A, the yeast fitness was at most 0.5.
Consider A14G U19C U59A, for which the yeast fitness was at most 0.5.
For the variant A14U G17U C24A C30G, the yeast fitness is at most 0.5.
For the variant G17C U26C, the yeast fitness came to 0.698.
As for G6C C11G A15G C66A, the figure is at most 0.5.
As for C5A G39A C49U G56C, the figure is at most 0.5.
With U2A A20C A40G the figure was 0.633; with C11A C27U A36G C49A, at most 0.5.
As for G18C G23A G25C A37G A43C C55G G68A, the yeast fitness worked out at 0.551.
As for G56A A65U G67A, the yeast fitness was at most 0.5.
As for G9A G10A C31G G52A C60U, the figure is at most 0.5; as for A40U A65C, 0.652.
As for C30U U59A, the yeast fitness was 0.828.
In the case of C24G C33U C62A A70G, the yeast fitness was at most 0.5.
With U7A U19A the figure was 0.752; with C4G G9C G38C G68A, at most 0.5.
As for U3A C4U U7A C24U, the figure is at most 0.5.
With C11A A21C C31A the figure was 0.567; with C5U C30A G39A C66G, at most 0.5; with C34U G63C, at most 0.5.
Turning to C29G G50C, the yeast fitness is 0.607.
With C46A G58U G68A the figure was 0.932; with C30G C31A U47G G58C, at most 0.5; with G12C U16A C24G G58C, 0.567.
Regarding A21G U54C, the yeast fitness amounted to 0.937.
In the case of C24G U47C, the yeast fitness worked out at 0.688.
Turning to G51C G52C U59A, the yeast fitness was found to be 0.614.
With G38A A70G the figure was 0.998.
As for C4U U7G C34G G48C C61U, the figure is at most 0.5.
As for U47C G52C, the yeast fitness came to 0.612.
As for C5G A20C G39C C62U G63C, the figure is at most 0.5.
As for U8A A43U, the figure is 0.763; as for U3C C5G G63C C66G, at most 0.5; as for C27U G67A, 1.02.
With A15G G41C the figure was 0.827.
For the variant A15U U28A C33G G56A, the yeast fitness was at most 0.5.
On to G44U A45U G63C, for which the yeast fitness was at most 0.5.
U2G G67A: the yeast fitness turned out to be 0.901.
As to U3C C31U G52C, the yeast fitness turned out to be 0.591.
As for C46G C61A, the figure is 0.678.
As for C24A G38A U47A C55G C61U, the figure is at most 0.5; as for U2G A40C, 0.698; as for U32C C46G G56C, at most 0.5.
With A57G C60A the figure was 0.636; with U16C C24G U28A A43C, at most 0.5; with U2A A15C U47C, at most 0.5.
A40C C66A: the yeast fitness was 0.755.
Take C5U U28G C49A: the yeast fitness is at most 0.5.
As for C4U U8G G12A, the figure is 0.539.
With C4G U8C U47A, the yeast fitness is at most 0.5.
A15G G44A C49U G50C A70G: the yeast fitness is at most 0.5.
With C4U U16C C61U, the yeast fitness turned out to be 0.737.
With U3C C11U C31U the figure was 0.782.
For C4G A40U C46U G67U, the yeast fitness worked out at 0.602.
Take A42G G44C A45G: the yeast fitness was determined as 0.723.
On to A15C A40G A65G, for which the yeast fitness was 0.511.
In the case of A14G C27G A37G U59G, the yeast fitness was at most 0.5.
As for C11A U28G C34U G67A, the figure is at most 0.5; as for C4U C11U A45C, 0.7.
Regarding C33A G44A A70C, the yeast fitness stood at 0.547.
With C22A C29U C66G the figure was at most 0.5.
With A15C G52A C66U the figure was at most 0.5.
With C11U C31U G58C the figure was 0.643; with C33G A40G U59A, at most 0.5; with C11G A15G U54G, at most 0.5.
With G6C C11A G48C, the yeast fitness was 0.627.
As for A42C U47G C49U, the yeast fitness was at most 0.5.
With G18C U35G G41C C66G the figure was at most 0.5; with G6A G23C C30G G39C, at most 0.5.
As for A37G A45C C61G, the figure is at most 0.5.
In the case of G12A G25A G48A, the yeast fitness was found to be 0.66.
As to C4U C30A C55G, the yeast fitness came to 0.549.
As for U7C C31G U32C G48C G50A A65U, the figure is at most 0.5; as for A20G A21C G39C G48C C62G, at most 0.5; as for U2A G25A C31G G39C C49U C60G, at most 0.5.
Take G6C G41A A45C A57C: the yeast fitness was at most 0.5.
